Assay outcomes (PubChem BioAssay)
Shown are actives, neighbours in structure and some others; about 3.9% of the full set was active somewhere.
DNA FID counter = fluorescent intercalator displacement, NS3 helicase counter-screen | inhibition, % at 7.9 µM | actives 0.17% (n = 290,000) | DNA fluorescent intercalator displacement, fluorescence; in the data active = inhibition above about 37%;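 also: 0% = vehicle and 100% = reference compound; higher means more ethidium bromide displaced from hairpin DNA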
HSF1 activator = increases HSF-1 driven luciferase reporter signal; NIH3T3-HGL HSF-1 luciferase reporter, MG132, 8 h; 100% = twice DMSO control signal; activation, % at 9 µM; actives 1.7% (n = 300,000); AID 504408;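 active = mean replicate activation of at least 50% with a set share of replicates each reaching 50%; inconclusive = only one of those two conditions met; inactive = mean below 50% and too few replicates reaching it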;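 also: 0% = median of the neutral control wells and 100% = twice that signal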
NS3 helicase inh = inhibitors of Hepatitis C virus NS3 helicase; NS3 helicase DNA unwinding, Cy5 molecular beacon fluorescence; inhibition, % at 10.9 µM; actives 0.56% (n = 290,000); AID 1800;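 active = inhibition above the mean of all tested compounds plus 3 SD, set per campaign, cut at about 35% in these data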;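 also: 0% = DMSO wells and 100% = thioflavine S control wells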
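System: HCV NS3 helicase fragment; control set: DMSO and thioflavine S; technique: Cy5 fluorescence at 0 and 60 min, beacon hairpin quenching; reagent: beacon DNA duplex substrate plus ATP; replicates: singlicate; schedule: 1 h reaction at 25 °C, ATP-initiated; medium: MOPS buffer pH 6.5 with MgCl2, DTT, Tween20, BSA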
HSP90 refold inh = HSP90 refolding inhibition in rabbit reticulocyte lysate | luciferase refolding luminescence, 3 h | inhibition, % at 5.6 µM | actives 0.91% (n = 290,000) | AID 1789;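 active = inhibition above the screen-wide mean plus 3 SD, computed separately per campaign, cut at about 16% in these data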;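 also: 0% = DMSO wells and 100% = 60 µM geldanamycin wells; inhibitors lower the luminescence because luciferase stays unfolded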
core dimer inh = HCV core protein dimerization inhibition; TR-FRET GST/Flag-core106 dimerization, 1536-well; inhibition, % at 5 µM; actives 0.33% (n = 300,000);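 active = inhibition above the mean of all tested compounds plus 3 SD, set per screening campaign, cut at about 45% in these data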
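test system = GST/Flag-tagged HCV core106 proteins | probe or stimulus = Eu donor and XL665 acceptor anti-tag antibodies | times = compound-protein-antibody incubation 4 h at 22.5 °C | signal = TR-FRET, excitation 340 nm, emission 617 and 671 nm | measure = percent inhibition of core106 dimerization signal | controls = wells lacking GST-core106 and wells with excess unlabelled core106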
HSF1 inh = HSF1 inhibition; NIH3T3-HGL HSE-luciferase, MG132-induced, luminescence 8 h; active compounds read low; activity change, negative = inhibition, % at 7.5 µM (by protocol); actives 0.77% (n = 300,000); AID 2098;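 active = more than half of replicate wells show activity change below -50%, luminescence cut by over half; inconclusive = some wells, but at most half, below -50%; inactive = no replicate well below -50%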;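 also: luciferase reports HSF-1 transcriptional activity via heat shock element; 0% = median of DMSO wells and -100% = zero luminescence signal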
* hit, by the source's call; ? = inconclusive; nt = not tested or not shown.

SMILES | DNA FID counter | HSF1 activator | NS3 helicase inh | HSP90 refold inh | core dimer inh | HSF1 inh
O=C(Nc1ccc2ccccc2n1)c1ccc(Cl)cc1 | -3.7 | 60.0* | 1.9 | 8.1 | -1.1 | 30.9
Cc1cc(C)n(-c2nc3c(c(=O)[nH]c(=O)n3C)n2C(C)C)n1 | -4.1 | 11.7 | -8.2 | -3.0 | -0.8 | -3.0
Cc1cc(OCc2cc(C(=O)NC(C)c3c(C)nn(C)c3C)no2)cc(C)c1Cl (stereo unspecified) | -48.5 | 53.9* | -18.8 | -3.5 | 1.5 | 35.9
CC(=O)/C(=N\Nc1ccc(Cl)cc1)Sc1nnc(-c2ccccc2)n1-c1ccccc1 | -6.1 | -62.4 | -6.6 | -4.4 | 20.1 | -55.2*
COCC(=O)Nc1nc2ccc(C)cc2s1 | 1.9 | 38.7 | -2.0 | 16.8* | 3.6 | 19.4
CCOC(=O)c1c(C)c(C(=O)NCCc2ccccc2)c(C)n1C | -24.0 | 77.3* | -0.9 | -1.6 | 8.5 | 40.4
O=C(O)CCS(=O)(=O)c1nc(-c2cccs2)cc(C(F)(F)F)n1 | 3.6 | 32.5 | -0.5 | 8.2 | 3.5 | 14.2
COc1cccc(NC(=O)CN(C)C(=O)c2cc(-c3ccc(F)cc3)nc3ccccc23)c1 | nt | -7.7 | nt | nt | 1.7 | -13.7
CCOC(=O)c1sc2nc3c(SCC(=O)O)cc(C(=O)c4ccccc4O)cn3c(=O)c2c1C | -2.1 | 6.7 | 22.6 | 5.0 | -301.6 | 11.1
Cc1cccc(Cn2c(-c3ccc[nH]c3=O)nc3ccccc32)c1 | -21.0 | 23.5 | -21.7 | 1.3 | 1.0 | 1.5
C=CCn1c(O)c(N=NC(=O)CNC(=O)/C=C/c2ccc(OC)cc2)c2ccccc21 | -26.9 | 17.0 | -14.4 | 4.7 | 8.6 | 1.2
CCc1ccc2c(c1)[C@H]1OCC[C@H]1[C@@H](c1cccs1)N2 | -20.9 | 69.4* | 3.4 | 2.7 | -13.2 | 44.9
COc1cccc(/C=N/NC(=O)CSc2nnc(C)n2-c2ccccc2)c1O | -17.7 | -14.4 | -6.2 | 1.7 | -2.2 | -0.5
Fc1ccc(-c2ncc3ccccn23)cc1 | 4.2 | 35.3 | -0.4 | -2.0 | 0.1 | 18.4
COc1cccc(OCCNC(=O)c2cc(OC)c(OC)c(OC)c2)c1 | -19.5 | -9.1 | 7.4 | -1.4 | -1.6 | -2.9
COc1ccccc1N1CCN(C(CNS(=O)(=O)c2ccccc2)c2ccccc2)CC1 (stereo unspecified) | -31.0 | 56.7* | -14.9 | -1.2 | 2.7 | 6.3
CCn1c(C(=O)N2CCc3ccccc3C2)cc2oc3ccccc3c21 | -15.3 | 27.5 | -15.5 | 3.1 | 9.9 | 5.9
O=C(O)CC/C(=N\NC(=O)c1ccncc1)c1ccccc1 | -7.1 | -0.4 | -1.8 | -1.6 | -3.2 | -0.6
Cc1cccc(OCC(=O)Nc2cc(C)ccc2O)c1 | -5.8 | 180.6* | -15.7 | -1.1 | 2.0 | 130.2
CN(C)C=NC(=O)c1cc(C(=O)c2ccccc2Cl)c[nH]1 | -2.7 | -14.7 | 6.9 | -3.0 | -3.6 | -5.1
Cc1ccc(OCCn2cnc3ccccc3c2=O)c([N+](=O)[O-])c1 | -2.3 | 57.6* | -3.0 | -2.9 | -22.6 | 25.6
O=C(CCc1nc2ccccc2c(=O)[nH]1)N1CCN(S(=O)(=O)c2ccc(Cl)c(C(F)(F)F)c2)CC1 | nt | -1.7 | nt | nt | 4.9 | -4.6
CCCNC(=O)c1ccc2c(=O)c(O)c(-c3ccc(Cl)c([N+](=O)[O-])c3)[nH]c2c1 | nt | -11.7 | nt | nt | 40.0 | -3.5
O=C1C=C(Nc2ccc(O)cc2)C(=O)c2ccccc21 | 14.2 | 64.4* | 2.4 | 10.5 | -35.5 | 57.9
COc1ccc(-c2cc(-c3ccccc3)c(C#N)c(SCC(=O)Nc3ncc(C)s3)n2)cc1 | 1.7 | 6.0 | 3.7 | -0.2 | 55.5* | -3.1
SMILES | DNA FID counter | HSF1 activator | NS3 helicase inh | HSP90 refold inh | core dimer inh | HSF1 inh
CCOc1ccc(NC(=O)CN2C(=O)/C(=C3\SC(=S)N(C4CCS(=O)(=O)C4)C3=O)c3ccccc32)cc1 (stereo unspecified) | -3.1 | nt | 12.3 | 20.4* | nt | nt
Nc1c(C(=O)c2ccccc2)sc2snc(SCC(=O)c3ccccc3)c12 | 3.1 | 111.0* | 21.0 | 0.7 | 19.1 | 51.1
Cc1ccc(Cl)cc1NC1=C/C(=N\S(=O)(=O)c2cccs2)c2ccccc2C1=O | 2.9 | -94.7 | 1.6 | 7.5 | 22.3 | -94.3*
COc1ccc(-c2cn3cccc(C)c3n2)cc1Br | -2.9 | 61.9* | -20.0 | -2.0 | 5.3 | 40.7
CCc1nnc(NC(=O)c2cccc(S(=O)(=O)N3CCCCC3)c2)s1 | -27.5 | -57.0 | -3.4 | -3.3 | 2.1 | -56.3*
COc1ccc(NC(=O)CN2CCC(Cc3ccccc3)CC2)cc1S(=O)(=O)N1CCOCC1 | 12.6 | 0.4 | -50.0 | -0.6 | -6.8 | -12.2
CCN(CC)C(=S)SCC(=O)c1ccc(F)cc1 | -4.8 | 65.9* | -3.8 | 0.6 | -1.4 | 43.0
CCCCCc1ccc(OCCC[n+]2ccccc2)c(CCCCC)c1 | 44.5* | -1.3 | -70.3 | 11.8 | 0.9 | -2.2
N#Cc1nc(-c2ccco2)oc1N1CCN(Cc2ccccc2)CC1 | -21.8 | -85.2 | -0.5 | -1.1 | -0.8 | -79.9*
Cc1cccc2sc(NC(=O)C3CCN(S(=O)(=O)c4cc([N+](=O)[O-])ccc4Cl)CC3)nc12 | 4.2 | 21.4 | -0.1 | 2.3 | 48.5* | 25.2
COc1ccc(-c2cc(-c3ccccc3)no2)cc1 | nt | 5.6 | nt | nt | -3.6 | -4.1
CC(=O)/C(=N\Nc1ccccc1Cl)Sc1cccc2cccnc12 | 0.6 | 143.0* | -6.9 | -0.6 | 8.5 | 130.5
Cc1cccc(-[n+]2c(C)cc(C)c3c(=O)[nH]c(=O)[nH]c32)c1 | -5.3 | 63.2* | 8.1 | -4.5 | 1.5 | 13.8
O=C1/C(=C\c2cccc([N+](=O)[O-])c2O)SC(=S)N1Cc1ccccc1 | 17.1 | 21.2 | 35.0 | -3.4 | 10.5 | 0.9
Cc1ccc(C)c(Nc2ncccc2C(=O)NCc2cccs2)c1 | -11.7 | 55.3* | -18.9 | 0.0 | -0.9 | 23.5
COc1ccc2nc(NC(=O)CSCC(=O)Nc3cc(C)on3)sc2c1 | nt | 15.4 | nt | nt | 1.8 | 15.4
Cc1ccc(C(=O)/C=C/c2cn(CN3CCN(C)CC3)c3ccccc23)cc1 | -2.0 | 59.7* | -8.0 | 5.4 | 1.3 | 25.5
CC(NC(=O)c1ccco1)c1nc(-c2ccc(Cl)cc2)no1 (stereo unspecified) | -18.6 | 9.3 | -1.7 | 7.8 | -14.6 | 8.6
CC(=O)Oc1ccc2cc(-c3nc4ccccc4n3C)c(=O)oc2c1 | -4.8 | 9.0 | 0.1 | -2.5 | 6.0 | 9.7
COc1ccc2nc(NC(=O)c3ccccc3O)sc2c1 | 5.7 | 102.8* | 7.3 | 11.9 | -4.7 | 69.1
Cc1ccsc1/C=N/NC(=O)c1ccc2nc[nH]c2c1 | 0.9 | -5.6 | 3.7 | -6.0 | -5.0 | 3.7
CCC(C)NC(=O)c1csc2c1CCCCC2 (stereo unspecified) | -5.7 | 67.2* | 1.0 | -1.0 | -4.2 | 18.8
COc1cc(/C=C(/C#N)c2ccccc2)ccc1Oc1ccc([N+](=O)[O-])cn1 | -1.1 | 28.6 | 0.5 | 0.7 | 2.2 | -2.5
CC(=O)c1cccc(NC(=O)c2ccc(OC3CSC3)cc2)c1 | -7.1 | 10.2 | -5.6 | 4.2 | 1.3 | 3.8
CS(=O)(=O)c1nc(-c2cccs2)cc(C(F)(F)F)n1 | 1.3 | -89.8 | -5.3 | 4.7 | 5.3 | -89.8*
